Source: PubChem BioAssay
NPY-Y1 antag: blocks the human neuropeptide Y Y1 receptor. P25929. HEK293-CNG Y1 cells, membrane potential fluorescence; NPY at EC95, then isoproterenol. inhibition, % at 3.6 µM. 200,000 compounds, 1% hits;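 active means inhibition above the campaign mean inhibition of all tested compounds plus 3 SD, cut at about 20% in these data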;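 further: 0% = DMSO wells given NPY plus isoproterenol and 100% = isoproterenol alone without NPY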
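Material: HEK293 Y1/CNG channel cell line; also added: NPY (25 nM), isoproterenol (1 µM), Ro 20-1724 (25 µM); doses: one concentration, 3.6 µM, in 0.4% DMSO; schedule: compound incubation 1 h at room temperature, readout 45 min post-stimulation; technique: membrane potential fluorescence; measure: fluorescence ratio normalized to % inhibition between controls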
NPY2 pot ag: human NPY-Y2 potentiation or agonism, primary screen. P49146. cells expressing NPY-Y2, potentiator/agonist read-out. activation, % at 3.6 µM. 220,000 compounds, 0.45% hits. AID 1359; in the data active means activation above about 27%;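 further: cells stimulated with NPY near EC25 plus isoproterenol at EC100; 0% = vehicle plus submaximal agonist and 100% = vehicle plus saturating agonist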
NPY-Y2 antag: blocks the human neuropeptide Y Y2 receptor; P49146; NPY-Y2 expressing cells, antagonist mode; inhibition, % at 2.7 µM; 140,000 compounds, 0.99% hits; in the data active means inhibition above about 17%;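 further: 0% = vehicle with agonist challenge and 100% = reference antagonist with challenge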
Cl transport mod: KCC2 (human) Cl- transport modulation | KCC2 cells, thallium flux FluoZin-2 fluorescence | B-score of Tl+ flux slope (higher = more flux/activation; lower = inhibition) at 10 µM | 190,000 compounds, 2.2% hits | AID 1456;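 active means thallium flux slope and its plate-corrected score both differing from the plate sample mean at a set confidence after two filtering rounds, in either direction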;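 further: slope of fluorescence scaled to starting intensity during 10 to 20 s after thallium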
Furin inh: human furin inhibition | P09958 | purified furin, fluorogenic substrate cleavage | inhibition, % at 20 µM or 30 µM | 220,000 compounds, 0.061% hits | AID 463115; in the data active means inhibition above about 25%
Target sequence (P09958 108-714 limits assumed): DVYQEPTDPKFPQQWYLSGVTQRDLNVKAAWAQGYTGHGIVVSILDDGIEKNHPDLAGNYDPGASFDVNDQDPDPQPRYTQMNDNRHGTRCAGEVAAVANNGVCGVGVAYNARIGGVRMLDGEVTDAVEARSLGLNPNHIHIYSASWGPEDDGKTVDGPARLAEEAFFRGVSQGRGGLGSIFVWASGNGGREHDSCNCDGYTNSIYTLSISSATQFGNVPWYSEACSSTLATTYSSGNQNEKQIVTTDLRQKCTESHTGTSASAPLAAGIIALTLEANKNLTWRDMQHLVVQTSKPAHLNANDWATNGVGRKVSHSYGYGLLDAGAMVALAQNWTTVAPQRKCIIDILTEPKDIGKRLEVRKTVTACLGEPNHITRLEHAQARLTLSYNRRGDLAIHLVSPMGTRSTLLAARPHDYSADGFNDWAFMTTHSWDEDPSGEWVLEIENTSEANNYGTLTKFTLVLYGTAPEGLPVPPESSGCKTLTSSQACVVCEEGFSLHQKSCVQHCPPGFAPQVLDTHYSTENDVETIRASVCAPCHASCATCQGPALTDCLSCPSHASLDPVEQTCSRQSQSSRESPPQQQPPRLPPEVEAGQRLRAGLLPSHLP
NPY-Y1 PAM-ag: potentiators or agonists of human neuropeptide Y receptor Y1; activation, % at 3.6 µM; P25929; NPY-Y1 expressing cells, potentiator/agonist activation; 220,000 compounds, 0.37% hits; in the data active means activation above about 33%, passing the limit was not always enough;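 further: cells stimulated with NPY at EC10 then isoproterenol at EC100; 0% = low agonist plus stimulus and 100% = saturating agonist plus stimulus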
KCC2 sec1: KCC2 (human) modulation, secondary assay; shares compounds with Cl transport mod; HEK293-KCC2, thallium flux, FluoZin2 fluorescence; hits give high values; normalised thallium flux (F/F0 slope) at 10 µM; 3,700 compounds, 15% hits; AID 1713;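 active means thallium flux slope above the same plate's solvent-only control mean plus 3 SD; inconclusive means the two replicate wells disagree; inactive means no significant difference from solvent-only control wells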
KCC2 bumet counter: thallium flux despite bumetanide block in KCC2 cells, secondary assay 3; shares compounds with Cl transport mod; HEK293-KCC2 + bumetanide/ouabain, thallium flux FluoZin2; hits give high values; normalized thallium flux at 10 µM; 3,700 compounds, 49% hits; AID 1714;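 active means thallium entry rate above the same plate's blocked-transporter control wells by more than 3 SD; inconclusive means the two repeat wells disagree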;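 further: raw slope of fluorescence over initial fluorescence between 10 and 20 s after thallium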
KCC2 sec2: confirmation of human KCC2 transport modulators. shares compounds with Cl transport mod. HEK293-KCC2, thallium flux FluoZin2 fluorescence; actives lie on both sides; F/F0 rise rate, 10–20 s post-thallium. normalized thallium flux at 10 µM. 3,700 compounds, 23% hits;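 active means thallium flux slope more than 3 SD above or below the plate's solvent-only control mean, mostly below; inconclusive means the two repeat wells disagreed; inactive means no significant shift from solvent-only controls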;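 further: raw slope with 0.1% DMSO as baseline and bumetanide as block control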
HEK counter1: acts in parental HEK cells, KCC2 counter-screen. shares compounds with Cl transport mod. HEK293 parental cells, thallium flux FluoZin2, ouabain; baseline-ratio fluorescence slope, 10–20 s after thallium. thallium flux rate (normalised fluorescence) at 10 µM. 3,700 compounds, 46% hits;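 active means thallium flux rate significantly above the same plate's solvent-only control wells, beyond their mean plus 3 SD; inconclusive means the two replicate wells gave conflicting results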
KCC2 retest ouab: modulates human KCC2 on retest with ouabain. shares compounds with Cl transport mod. HEK293-KCC2, thallium flux FluoZin2 fluorescence; bidirectional: low = inhibitor, high = activator. raw Tl+ flux slope (below DMSO = inhibition, above = activation) at 10 µM. 3,700 compounds, 48% hits;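 active means thallium flux slope beyond 3 SD from same-plate DMSO control mean in most replicates, usually higher, sometimes lower; inconclusive means repeat tests gave conflicting results; inactive means no significant difference from controls in most replicates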;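 further: slope of initial-normalized fluorescence between seconds 10 and 20 after thallium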
HEK293 Tl flux2: counter-screen for KCC2 modulators: effect in parental HEK293 cells. shares compounds with Cl transport mod. thallium flux FluoZin-2 fluorescence slope. thallium flux slope at 10 µM. 3,700 compounds, 33% hits. AID 1718;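 active means thallium flux slope above the same plate's solvent-control mean plus 3 SD in both duplicate wells; inconclusive means duplicate wells that disagreed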;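 further: run without ouabain in cells lacking the KCC2 cotransporter; slope of fluorescence scaled to its starting value between 10 and 20 s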
Active calls of the source: *. The list is not random: actives were taken first. Their share in the collection is about 3.7%.

`Cc1nn(CCCC(=O)N2CCc3ccccc3C2)c(=O)c2cc3sccc3n12` gave NPY-Y1 antag 2.0, NPY2 pot ag -23.8, NPY-Y2 antag 7.8, Cl transport mod -6.5*, Furin inh -27.9, NPY-Y1 PAM-ag -28.3, KCC2 sec1 0.00583, KCC2 bumet counter 0.00508, KCC2 sec2 inconclusive, HEK counter1 inconclusive, KCC2 retest ouab 0.0119* and HEK293 Tl flux2 0.011.
CCOc1cccc(NC(=O)c2cccc(F)c2)c1 was read as NPY-Y1 antag -0.3, NPY2 pot ag 2.8, Cl transport mod 0.131, Furin inh -5.9 and NPY-Y1 PAM-ag -3.8.
`CCSS(=O)(=O)c1cccc2cccnc12` gave NPY2 pot ag 17.9, Cl transport mod 3.89*, Furin inh -13.5, NPY-Y1 PAM-ag 33.2, KCC2 sec1 inconclusive, KCC2 bumet counter 0.00794*, KCC2 sec2 0.034, HEK counter1 0.0101*, KCC2 retest ouab inconclusive and HEK293 Tl flux2 0.0138*.
For O=S(=O)(NCc1csc(-c2cccs2)n1)c1ccc(Cl)cc1 the results were NPY2 pot ag -12.4, Cl transport mod -5.12*, Furin inh -9.1, NPY-Y1 PAM-ag -7.6, KCC2 sec1 inconclusive, KCC2 bumet counter inconclusive, KCC2 sec2 0.019*, HEK counter1 0.00502*, KCC2 retest ouab 0.0102* and HEK293 Tl flux2 inconclusive.
`NS(=O)(=O)c1ccc(CCn2c(=S)[nH]c3ccc(F)cc3c2=O)cc1` gave NPY-Y1 antag -0.9, NPY2 pot ag 0.7, Cl transport mod 3.14*, Furin inh -8.3, NPY-Y1 PAM-ag 13.6, KCC2 sec1 inconclusive, KCC2 bumet counter 0.00721, KCC2 sec2 0.0304, HEK counter1 0.00926*, KCC2 retest ouab 0.0202 and HEK293 Tl flux2 0.0111*.
CCn1c(-c2cc(-c3ccc(C)cc3)nc3ccccc23)n[nH]c1=S was read as NPY-Y1 antag -4.7, NPY2 pot ag 7.3, Cl transport mod 7.91*, Furin inh -24.9, NPY-Y1 PAM-ag -19.8, KCC2 sec1 inconclusive, KCC2 bumet counter 0.0491*, KCC2 sec2 0.0359, HEK counter1 0.0155*, KCC2 retest ouab 0.039* and HEK293 Tl flux2 0.0175*.
`Cc1ccc(/C=N/n2c(-c3ccco3)n[nH]c2=S)cc1` gave NPY2 pot ag -16.2, Cl transport mod 15.4*, Furin inh -15.0, NPY-Y1 PAM-ag 9.2, KCC2 sec1 0.00696, KCC2 bumet counter 0.0279*, KCC2 sec2 0.0327, HEK counter1 0.0187*, KCC2 retest ouab 0.0312* and HEK293 Tl flux2 0.0171*.
`CCOC(=O)C(=CNc1ccc(OC)cc1[N+](=O)[O-])C(=O)OCC` gave NPY2 pot ag 22.2, Furin inh -11.8 and NPY-Y1 PAM-ag 42.5.
O=C(Nc1nc2ccccc2s1)c1ccc(N2CCCCC2)c([N+](=O)[O-])c1 was read as NPY-Y1 antag 2.5, NPY2 pot ag -5.0, NPY-Y2 antag -0.1, Cl transport mod -1.28, Furin inh -14.4 and NPY-Y1 PAM-ag 9.4.
Screening COc1ccc(OC)c(S(=O)(=O)NC(N)=NCCc2ccccc2OC)c1 returned NPY-Y1 antag 3.3, NPY2 pot ag -7.1, Cl transport mod -0.149, Furin inh -15.5 and NPY-Y1 PAM-ag 2.0.
`CN1c2ccccc2Oc2nnc(N3CCN(Cc4ccccc4)CC3)cc21` gave NPY-Y1 antag 1.8, NPY2 pot ag -4.8, Cl transport mod -4*, Furin inh -6.9, NPY-Y1 PAM-ag -19.1, KCC2 sec1 0.0053, KCC2 bumet counter inconclusive, KCC2 sec2 0.0212*, HEK counter1 0.00651, KCC2 retest ouab inconclusive and HEK293 Tl flux2 0.0109.
For C/C(=N\NC(=S)Nc1c(C)cccc1C)c1cc2ccccc2o1 the results were NPY-Y1 antag 3.5, NPY2 pot ag -6.1, NPY-Y2 antag 0.6, Cl transport mod 8.64*, Furin inh -8.0, NPY-Y1 PAM-ag 14.2, KCC2 sec1 0.00639, KCC2 bumet counter 0.0115*, KCC2 sec2 0.0309, HEK counter1 0.0173*, KCC2 retest ouab inconclusive and HEK293 Tl flux2 0.0129*.
Screening O=c1[nH]c(/C=C/c2cccnc2)c([N+](=O)[O-])c(=O)[nH]1 returned NPY-Y1 antag -7.6, NPY2 pot ag 26.3, Cl transport mod 0.297, Furin inh -23.6 and NPY-Y1 PAM-ag 15.8.
CN(C)CC1CCCCC1OC(=O)c1ccc(Br)cc1 (stereo unspecified) was read as NPY-Y1 antag 14.4, NPY2 pot ag -9.3, Cl transport mod -0.966, Furin inh -31.3 and NPY-Y1 PAM-ag -10.7.
`Cc1ccc(NC(=O)CSc2ccc3nnc(CCNC(=O)c4ccccc4)n3n2)c(C)c1` gave NPY-Y1 antag -2.9, NPY2 pot ag -22.4, NPY-Y2 antag 0.9, Cl transport mod 0.763, Furin inh -18.0 and NPY-Y1 PAM-ag 0.7.
`COc1ccc(/C=N/NC(=O)Cc2csc(Nc3cccc(C(F)(F)F)c3)n2)cc1C` gave NPY-Y1 antag 3.0, NPY2 pot ag -9.6, NPY-Y2 antag 1.7, Cl transport mod 0.471, Furin inh -3.5 and NPY-Y1 PAM-ag -13.6.
